The results in this text go back to ChEMBL document CHEMBL1129059, “Antitumor properties of some 2-[(dimethylamino)methyl]phenylgold(III) complexes” (J Med Chem, 1996).

Usually IC50 stands for the midpoint of a concentration-inhibition curve. Low values mean higher potency, high ones lower potency. The term Solubility denotes the concentration that dissolves in the medium under given conditions. Higher therefore signals much dissolved substance.

The nature of data set [1]: Range is evaluated. (Highest IC50/Lowest IC50). Type of data set: functional.
Data set [2] deals with Mus musculus. Nature of the data set: Compound was evaluated for antitumor activity (RTV) in HT1376 carcinoma Xenograft, at a dosage 4.5 mg/kg on day 21. Type of data set: functional, organism-based. Further details: dose 4.5 mg/kg. In a few lines: (§1)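 HT1376 tumor fragments implanted subcutaneously in nude mice flanks; mice with established palpable tumors randomized into groups of 6 (controls 10). Compounds given intraperitoneally as suspensions in 0.5% carboxymethylcellulose in 0.9% saline, on days 0, 7, 14 and 21. Tumor dimensions on days 0, 7, 14, 21, 28. RTV = 100(mean tumor volume at assessment)/(mean start volume).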

The subject of data set [3] is Mus musculus. Kind of data set: Compound was evaluated for antitumor activity (RTV) in HT1376 carcinoma Xenograft, at a dosage 4.5 mg/kgon day 13. It is filed as functional, organism-based. Further details: dose 4.5 mg/kg.
The subject of data set [4] is Mus musculus. Nature of the data set: Compound was evaluated for antitumor activity (T/C) in HT1376 carcinoma Xenograft, at a dosage 4.5 mg/kg on day 13. It is filed as functional, organism-based. Further details: dose 4.5 mg/kg. In a few lines:
(§2)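 Nude mice carrying subcutaneous flank HT1376 fragments; treatment began once tumors were established and palpable, randomized into groups of 6 treated and 10 control mice. Dosing was ip as a suspension in 0.5% carboxymethylcellulose in 0.9% saline on days 0, 7, 14 and 21, at the MTD and two 2-fold dilutions. Tumors were measured on days 0-28. RTV = 100(mean volume at assessment)/(mean start volume); T/C = treated RTV/control RTV.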

In data set [5] the test system is Mus musculus. Kind of data set: Compound was evaluated for antitumor activity (RTV) in HT1376 carcinoma Xenograft, at a dosage 4.5 mg/kg on day 28. Type of data set: functional, organism-based. Further details: dose 4.5 mg/kg. The method in brief: as §1
Data set [6] concerns Mus musculus. Kind of data set: Compound was evaluated for antitumor activity (RTV) in HT1376 carcinoma Xenograft, at a dosage 4.5 mg/kg on day 7. Type of data set: functional, organism-based. Further details: dose 4.5 mg/kg. The method in brief:
as §1

For data set [7], the system named is Mus musculus. Kind of data set: Compound was evaluated for antitumor activity (T/C) in HT1376 carcinoma Xenograft, at a dosage 4.5 mg/kg on day 28. Type of data set: functional, organism-based. Further details: dose 4.5 mg/kg. In a few lines: as §2
In data set [8] the test system is Mus musculus. Nature of the data set: Compound was evaluated for antitumor activity (T/C) in HT1376 carcinoma Xenograft, at a dosage 4.5 mg/kg on day 21. It is filed as functional, organism-based. Further details: dose 4.5 mg/kg. The method in brief: as §2
Data set [9] relates to Mus musculus. Nature of the data set: Compound was evaluated for antitumor activity (T/C) in HT1376 carcinoma Xenograft, at a dosage 4.5 mg/kg on day 7. Further details: dose 4.5 mg/kg. Type of data set: functional, organism-based. In a few lines: as §2
For data set [10], the system named is A2780. Nature of the data set: Compound was tested for in vitro growth inhibition of Ovarian carcinoma cell line panel A2780-R. It is filed as functional, cell-based, Homo sapiens. The method in brief: (§3)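 Ovarian lines grown as monolayers in DMEM with 10% FBS, insulin, hydrocortisone and L-glutamine under 6% CO2. Cells were seeded at 3–5 × 10³/well and left to attach overnight. Compounds were freshly dissolved in DMA or water and applied for 96 h in quadruplicate wells. Growth was measured by SRB and reported as IC50.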

Data set [11] has as its system SK-OV-3. Kind of data set: Compound was tested for in vitro growth inhibition of primary panel tumor cell lines SK-OV-3. It is filed as functional, cell-based, Homo sapiens. The method in brief:
(§4)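 Primary-panel lines kept in L15, RPMI 1640 plus pyruvate, or MEM, each with 10% FBS. Cells were seeded at 5×10^4–10^5 cells/mL, preincubated 24 h, then exposed 4 h to 0–200 μg/mL from a 2 mg/mL stock in 10% DMA/PBS. After washout and 72 h further growth, cells were read by SRB. IC50 was the concentration giving 50% survival versus untreated controls.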

Data set [12] is described as follows: Solubility at 25 degrees Celsius in 1-Octanol. Type of data set: physicochemical. In a few lines: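 A sample was tumbled in 1-octanol at 25 °C for 24 h and filtered. An aliquot was evaporated and the residue taken up in dilute aqua regia. Gold content was determined as for the aqueous samples, with indium as internal standard.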
The subject of a further data set is HT-1376. Nature of the data set: Compound was tested for in vitro growth inhibition of primary panel tumor cell line HT1376. Type of data set: functional, cell-based, Homo sapiens. In a few lines: as §4
A further data set has as its system ZR-75-1. Kind of data set: Compound was tested for in vitro growth inhibition of primary panel tumor cell line ZR-75-1. Type of data set: functional, cell-based, Homo sapiens. In a few lines: as §4
A short description of data set [13]: Solubility at 25 degrees Celsius in water. It is filed as physicochemical. Conditions: buffer. The method in brief:
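5–10 mg sample was tumbled in 5.0 mL water at 25 °C for 24 h and filtered. The solution was diluted as needed and gold was quantified with 1 ppm indium as internal standard.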

For data set [14], the system named is CH1. Nature of the data set: Compound was tested for in vitro growth inhibition of Ovarian carcinoma cell line panel CH1-R. It is filed as functional, cell-based. The method in brief: as §3
The next data set concerns SW 1116. Kind of data set: Compound was tested for in vitro growth inhibition of primary panel tumor cell line SW1116. Type of data set: functional, cell-based, Homo sapiens. The method in brief:
as §4

Data set [15] deals with SW-620. Kind of data set: Compound was tested for in vitro growth inhibition of primary panel tumor cell lines SW620. It is filed as functional, cell-based, Homo sapiens. The method in brief:
as §4

In another data set the test system is HT-29. Nature of the data set: Compound was tested for in vitro growth inhibition of primary panel tumor cell line HT-29/219. It is filed as functional, cell-based, Homo sapiens. The method in brief:
as §4

The subject of data set [16] is A2780. Kind of data set: Compound was tested for in vitro growth inhibition of Ovarian carcinoma cell line panel A2780. It is filed as functional, cell-based, Homo sapiens. The method in brief: as §3
A further data set concerns HX62 cell line. Nature of the data set: Compound was tested for in vitro growth inhibition of Ovarian carcinoma cell line panel HX62. Type of data set: functional, cell-based, Homo sapiens. In a few lines: as §3
Data set [17] concerns SK-OV-3. Nature of the data set: Compound was tested for in vitro growth inhibition of Ovarian carcinoma cell line panelSK-OV-3. Type of data set: functional, cell-based, Homo sapiens. The method in brief: as §3
Data set [18] deals with CH1. Kind of data set: Compound was tested for in vitro growth inhibition of Ovarian carcinoma cell line panel CH1. It is filed as functional, cell-based. The method in brief: as §3
In data set [19] the test system is SW-620. Nature of the data set: Compound was tested for in vitro growth inhibition of primary panel tumor cell line SW620. Type of data set: functional, cell-based, Homo sapiens. In a few lines:
as §4

Data set [20] relates to SK-OV-3. Kind of data set: Compound was tested for in vitro growth inhibition of Ovarian carcinoma cell line panel SK-OV-3. Type of data set: functional, cell-based, Homo sapiens. The method in brief:
as §3

“And” between values parts separate entries of the source, which are not always exact repeats. Equal entries are not always repeated.

Regarding “Dichloro[2-(dimethylamino)methyl]phenyl-C,N]gold-(III) [listing 1 of 2 here]”, in [1], the Range was 4.6 and 13.3.
Regarding “Bis(thiocyanato)[2-(dimethylamino)methyl]phenyl-C,N]gold-(III)”, the Range in data set [1] is 7.6 and 19.5.
CISPLATIN: the RTV in the data set on Mus musculus [2] was 544; in the data set with Mus musculus [3], 364; with Mus musculus [5], 1050; in the data set with Mus musculus [6] it was 245. The T/C in the data set on Mus musculus [4] was 0.72; in the data set on Mus musculus [7], 0.73; with Mus musculus [8], 0.61; with Mus musculus [9] it was 0.88.
Regarding “Dichloro[2-(dimethylamino)methyl]phenyl-C,N]gold-(III) [listing 2 of 2 here]”, the IC50 in the data set on A2780 [10] is 47 µM; with SK-OV-3 [11], 45 µM; in the data set on HT-1376, 30 µM; in the data set with ZR-75-1, 27 µM; in the data set with CH1 [14] it was 22 µM; with SW 1116, 119 µM. The IC50 is 124 µM in the data set on SW-620 [15]; 55 µM in the data set on HT-29; 8.2 µM in the data set with A2780 [16]; 57 µM in the data set with HX62 cell line; 109 µM in the data set on SK-OV-3 [17]; 13 µM with CH1 [18]. In addition, the Solubility in [12] amounted to 920 µM; in [13] it was 250 µM.
With “Malonato[2-(dimethylamino)methyl]phenyl-C,N]gold-(III)”, the IC50 with SW-620 [19] turned out to be 67 µM; in the data set with A2780 [10], 16 µM; in the data set with SK-OV-3 [20], 30 µM; in the data set with SK-OV-3 [11], 11 µM; in the data set with HT-1376, 11 µM; in the data set with ZR-75-1, 36 µM. Further, the IC50 came out at 3.3 µM with CH1 [14]; 80 µM in the data set with SW 1116; 36 µM in the data set with HT-29; 2.7 µM with A2780 [16]; 27 µM in the data set on HX62 cell line; 2.7 µM with CH1 [18]. For the same substance, the Solubility in [12] came to 3570 µM; in data set [13], 3580 µM.
